Assays:
Recombinant rat β-NGF = Recombinant rat β-NGF (Rattus norvegicus, UniProt P25427); test: NGF binding and release from hydrogels; settings: for NGF remaining in solution after incubation: 10 ng/well NGF in uDMEM, 2 h, ELISA, 10% PEG hydrogels, 5 mM peptide; for release of NGF from hydrogels: monitored over 48 h after initial binding
Method in brief: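 Recombinant rat β-NGF at 0.05 µg/mL final in uDMEM added. Media collected with replacement at 2, 4, 6, 24 and 48 h and stored at −80 °C. Sandwich ELISA gave bound NGF and cumulative release.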

radiolabeled lipoplexes = test: DNA binding and release of lipoplexes to hydrogel surfaces; settings: for amount of bound DNA retained: release study, by day 6
Method in brief: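 Cell-free hydrogels carrying 5 mM RDG, KDKG, K4 or K8 peptide, washed immediately and after 1 h swelling in uDMEM. Radiolabelled TransFast–plasmid lipoplexes in uDMEM added at 2 µg DNA/well for 2 h at room temperature. Unbound solution removed and scintillation-counted. Gels washed twice with uDMEM immediately and at 2, 4 and 6 h, then sampled periodically with replacement for 6 days. Counts converted to DNA via standard curve.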

[1] = cited from earlier work

Sequence of Recombinant rat β-NGF (P25427 122-241): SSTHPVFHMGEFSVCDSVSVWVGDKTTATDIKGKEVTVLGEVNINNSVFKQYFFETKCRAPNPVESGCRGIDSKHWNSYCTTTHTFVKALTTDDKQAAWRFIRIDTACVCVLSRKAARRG

Row | Substance | NGF remaining in solution after incubation (Recombinant rat β-NGF) | amount of bound DNA retained (radiolabeled lipoplexes) | release of NGF from hydrogels (Recombinant rat β-NGF) | mean quantity of vector bound, greater than KDKG and RDG conditions (radiolabeled lipoplexes; throughout the 6-day release study) | diffusivity of NGF, DN [1] | rate constant for NGF degradation, kdeg ([1]; in buffered solution)
1 | GCGYGRDGSPG [reference compound] | 3.8 ng | 20% |  |  |  | 
2 | GCGYGKKKKKKKK [K8] | 3.2 ng | 41% | lowest |  |  | 
3 | GCGKKKK [K4] | 3.4 ng |  | intermediate between the RDG and K8 conditions | approximately 5% |  | 
4 | NGF: nerve growth factor protein |  |  |  |  | 12 × 10^−7 cm^2/s | 4.83e-05 s⁻¹
